The results in this text go back to paper PMC3510669 (Journal of immunology (Baltimore, Md. : 1950), 2010).

In the assay the test system is naïve CD4^+ T cells. Put plainly: pMHCII tetramer-based cell enrichment of spleen and lymph node cells. Set-up: species or system mouse. The following applies: B6 mice; for fold smaller than the 2W:I-A^b-specific naïve population: spleen and lymph nodes (3K: spleen and lymph nodes or thymus), Fig. 3B, C, 4D; for size of naïve CD4+ T cell population specific for peptide:I-A^b: spleen and lymph nodes, mean, Fig. 4D, 6D. The essentials: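 Spleen and lymph node cells from individual naïve B6 mice were enriched with peptide:I-A^b tetramers. Tetramer-binding CD4⁺ T cells were counted as total cells per mouse, and group means were taken across individual mice.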

Consider EAGGALANGAVDSA [2G], for which the “fold smaller than the 2W:I-A^b-specific naïve population” value amounted to 6 fold and the “size of naïve CD4+ T cell population specific for peptide:I-A^b” value (“size” for short) worked out at 62 ± 13 cells.

For EAGGALANWAVDSA [1G], the “fold smaller than the 2W:I-A^b-specific naïve population” value is on record as 3 fold and the “size” value is reported as 127 ± 39 cells.

EARGALANWAVDSA [1R]: the “fold smaller than the 2W:I-A^b-specific naïve population” value worked out at 3 fold and the “size” value was 108 ± 36 cells.
